Experimental data from ChEMBL document CHEMBL1649091, “Flavonoids with an oligopolysulfated moiety: a new class of anticoagulant agents” (J Med Chem, 2011).
The source made the active and inactive calls. No cut-off for these calls is given here.

Legend:
Blood [1] = assay: Anticoagulant activity in human whole blood assessed as maximum amplitude at 6.25 x 10^-4M by thromboelastography in presence of extrinsic activators; format: functional
Outline: (§1)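 Citrated whole blood from healthy donors (1:9 citrate), run within 5 h on a ROTEM analyzer. Compound in saline diluted 1:16 into blood to the final concentration stated; saline control. Intrinsic (InTEM) or extrinsic (ExTEM) activator added. Clot monitored at 37 °C in an oscillating cup-and-pin system for up to 60 min, giving R, K, angle and MA.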

[2] = biological target: T1, Coagulation factor X/antithrombin III (Homo sapiens) (UniProt P01008+P00742); assay: Inhibition of human antithrombin 3/factor 10a assessed as 25 x 10^-6M CBS31.39 substrate hydrolysis at 0.5 x 10^-3M; format: protein-complex assay
Blood [3] = assay: Anticoagulant activity in human whole blood assessed as clotting formation time at 6.25 x 10^-4M by thromboelastography in presence of extrinsic activators; format: functional; outline: as §1
Blood [4] = assay: Anticoagulant activity in human whole blood assessed as maximum amplitude at 6.25 x 10^-4M by thromboelastography in presence of intrinsic activators; format: functional; outline: as §1
[5] = Antiplatelet activity against collagen EPI-induced human platelet aggregation assessed as closure time at 6.25 x 10^-4M; format: functional
Outline: (§2)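 Compound solution added to citrated human whole blood (125 µL into 1875 µL) to the final concentration stated, then run on a PFA-100 in collagen/ADP and collagen/epinephrine cartridges. Closure time is the time until platelets occlude the membrane aperture, in seconds. Mean ± SEM of three independent experiments.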

[6] = Anticoagulant activity in human plasma assessed as concentration required to double prothrombin time; format: functional
Outline: (§3)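 Citrated pooled normal human plasma mixed 1:1 with compound in water (final 5 × 10-3 to 0.05 × 10^-3 M) and held 2 min at 37 °C. APTT: reagent added, 6 min at 37 °C, then 25 mmol/L CaCl2. PT: prewarmed PT reagent. TT: prewarmed thrombin (100 U/mL). Clotting read on a coagulometer, duplicate, three days (n = 6). Doubling concentration taken from linear regression of each concentration-response curve.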

[7] = biological target: Coagulation factor X (Homo sapiens) (UniProt P00742); assay: Inhibition of human factor 10a assessed as 125 x 10^-6M chromogenic TH substrate hydrolysis at 1 x 10^-3M
Chain of Coagulation factor X (Homo sapiens) (P00742 41-179 limits assumed): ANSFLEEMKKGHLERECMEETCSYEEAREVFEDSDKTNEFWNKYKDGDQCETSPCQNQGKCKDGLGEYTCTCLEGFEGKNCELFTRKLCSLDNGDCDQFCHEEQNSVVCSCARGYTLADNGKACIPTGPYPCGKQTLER
Chain of Coagulation factor X (Homo sapiens) (P00742 235-488 limits assumed): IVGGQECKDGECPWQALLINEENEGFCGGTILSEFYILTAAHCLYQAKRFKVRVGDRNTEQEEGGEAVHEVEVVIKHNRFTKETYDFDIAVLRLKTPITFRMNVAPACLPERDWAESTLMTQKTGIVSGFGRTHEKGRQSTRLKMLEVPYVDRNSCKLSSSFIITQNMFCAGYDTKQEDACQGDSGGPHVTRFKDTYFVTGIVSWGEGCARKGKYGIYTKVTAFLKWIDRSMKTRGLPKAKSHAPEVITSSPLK
Outline: (§4)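 Direct FXa test, with buffer in place of ATIII: compound in water in 50 mM Tris/HCl pH 8.3, 227 mM NaCl, 0.1% BSA, 10 min at 37 °C. Human FXa (0.5 U/mL final) added for 10 min, then CBS 31.39 (25 or 125 × 10^-6 M). Read at 405 nm every 12 s for 20 min. Percent inhibition from initial slope against water control, Michaelis-Menten fit.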

[8] = biological target: Coagulation factor X (Homo sapiens) (UniProt P00742); assay: Inhibition of human factor 10a assessed as 25 x 10^-6M chromogenic TH substrate hydrolysis at 1 x 10^-3M; outline: as §4
Mus musculus [9] = assay: Hepatotoxicity in mouse liver assessed as change in plasma GOT/GPT level at 150 umol/kg, ip; format: toxicity, organism-based; conditions: in vivo
Outline: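 Male CD1 mice (30-35 g), compound in saline ip at 150 µmol/kg. Portal vein citrated blood taken at 30, 60 and 120 min. GOT and GPT (U/L) measured in platelet-poor plasma on an automated chemistry analyzer. Four independent experiments, mean ± SEM.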

[10] = biological target: T1, Coagulation factor X/antithrombin III (Homo sapiens); assay: Inhibition of human antithrombin 3/factor 10a assessed as 125 x 10^-6M CBS31.39 substrate hydrolysis at 2 x 10^-3M; format: protein-complex assay
Blood [11] = assay: Anticoagulant activity in human whole blood assessed as clotting time at 6.25 x 10^-4M by thromboelastography in presence of extrinsic activators; format: functional; outline: as §1
[12] = Stability of the compound in human plasma assessed as compound remaining after 3 hrs; format: ADME, cell-free; conditions: read-out: Activity
Outline: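 Compound at 25 µM final in human plasma diluted 1:1 with PBS pH 7.4, shaken at 37 °C for 180 min. Time-zero and 180-min samples quenched with TBA buffer and cold acetonitrile, then centrifuged. Supernatant dried, redissolved and analysed by HPLC. Three independent samples per time point.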

[13] = (§5) Anticoagulant activity in human plasma assessed as concentration required to double thrombin time; format: functional; outline: as §3
[14] = biological target: Coagulation factor X (Homo sapiens) (UniProt P00742); assay: Inhibition of human factor 10a assessed as 125 x 10^-6M chromogenic TH substrate hydrolysis at 0.5 x 10^-3M; outline: as §4
Blood [15] = assay: Anticoagulant activity in human whole blood assessed as clotting formation time at 6.25 x 10^-4M by thromboelastography in presence of intrinsic activators; format: functional; outline: as §1
Blood [16] = assay: Anticoagulant activity in human whole blood assessed as clotting time at 6.25 x 10^-4M by thromboelastography in presence of intrinsic activators; format: functional; outline: as §1
[17] = biological target: T1, Coagulation factor X/antithrombin III (Homo sapiens); assay: Inhibition of human antithrombin 3/factor 10a assessed as 25 x 10^-6M CBS31.39 substrate hydrolysis at 2 x 10^-3M; format: protein-complex assay
[18] = Antiplatelet activity against collagen ADP-induced human platelet aggregation assessed as closure time at 6.25 x 10^-4M; format: functional; outline: as §2
[19] = biological target: T1, Coagulation factor X/antithrombin III (Homo sapiens); assay: Inhibition of human antithrombin 3/factor 10a assessed as 125 x 10^-6M CBS31.39 substrate hydrolysis at 0.5 x 10^-3M; format: protein-complex assay
Blood [20] = assay: Anticoagulant activity in human whole blood assessed as alpha angle at 6.25 x 10^-4M by thromboelastography in presence of intrinsic activators; format: functional; outline: as §1
[21] = biological target: T1, Coagulation factor X/antithrombin III (Homo sapiens); assay: Inhibition of human antithrombin 3/factor 10a assessed as 125 x 10^-6M CBS31.39 substrate hydrolysis at 1 x 10^-3M; format: protein-complex assay
Blood [22] = assay: Anticoagulant activity in human whole blood assessed as alpha angle at 6.25 x 10^-4M by thromboelastography in presence of extrinsic activators; format: functional; outline: as §1
[23] = biological target: Prothrombin (Homo sapiens) (UniProt P00734); assay: Inhibition of human thrombin
Outline: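 Direct thrombin assay without ATIII: compound in water in 50 mM Tris/HCl pH 8.3, 227 mM NaCl, 0.1% BSA, 10 min at 37 °C. Human thrombin (0.06 U/mL final) added for 10 min, then Chromozym TH (178 × 10^-6 M). Read at 405 nm every 12 s for 20 min. Percent inhibition from initial slope against water control. Duplicates on ≥3 days.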

Mus musculus [24] = assay: Anticoagulant activity in mouse assessed as increase in activated partial prothrombin time at 150 umol/kg, ip relative to control; format: functional
Outline: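 Adult male CD1 mice (30-35 g) given compound in saline ip at 150 µmol/kg, fasted on the day. Citrated portal vein blood taken at 30, 60 and 120 min. APTT measured in platelet-poor plasma. Expressed as ratio to saline-treated mice, mean ± SEM of three experiments.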

[25] = biological target: Coagulation factor X (Homo sapiens) (UniProt P00742); assay: Inhibition of human factor 10a assessed as 25 x 10^-6M chromogenic TH substrate hydrolysis at 0.5 x 10^-3M; outline: as §4
[26] = biological target: T1, Coagulation factor X/antithrombin III (Homo sapiens); assay: Inhibition of human antithrombin 3/factor 10a assessed as 25 x 10^-6M CBS31.39 substrate hydrolysis at 1 x 10^-3M; format: protein-complex assay
[27] = Anticoagulant activity in human plasma assessed as concentration required to double activated partial prothrombin time; format: functional; outline: as §3
[28] = biological target: Coagulation factor X (Homo sapiens) (UniProt P00742); assay: Inhibition of human factor 10a assessed as 125 x 10^-6M chromogenic TH substrate hydrolysis at 2 x 10^-3M; outline: as §4
Plasma [29] = assay: Anticoagulant activity in human plasma assessed as increase in thrombin time at 0.5 x 10^-3M relative to control; format: functional, cell-free
Outline: (§6)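 Citrated pooled normal human plasma, 1:1 with compound in water (water control), held 2 min at 37 °C before coagulometer reading. APTT: reagent, 6 min at 37 °C, then 25 mmol/L CaCl2. PT: prewarmed reagent. TT: prewarmed 100 U/mL thrombin. Ratio is clotting time with compound over time with water. Duplicates repeated on three days (n = 6).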

Plasma [30] = assay: Anticoagulant activity in human plasma assessed as increase in prothrombin time at 5 x 10^-3M relative to control; format: functional; outline: as §6
Plasma [31] = assay: Anticoagulant activity in human plasma assessed as increase in activated partial prothrombin time at 5 x 10^-3M relative to control; format: functional; outline: as §6
Plasma [32] = assay: Anticoagulant activity in human plasma assessed as increase in thrombin time at 5 x 10^-3M relative to control; format: functional, cell-free; outline: as §6
Plasma [33] = assay: Anticoagulant activity in human plasma assessed as increase in activated partial prothrombin time at 0.5 x 10^-3M relative to control; format: functional; outline: as §6
Plasma [34] = assay: Anticoagulant activity in human plasma assessed as increase in prothrombin time at 0.5 x 10^-3M relative to control; format: functional; outline: as §6
[35] = biological target: Coagulation factor X (Homo sapiens) (UniProt P00742); assay: Inhibition of human factor 10a assessed as 25 x 10^-6M chromogenic TH substrate hydrolysis at 2 x 10^-3M; outline: as §4
Homo sapiens = species: Homo sapiens; assay: as §5; format: functional; outline: as §3

SMILES	inhibition [2]	inhibition [7]	inhibition [8]	inhibition [10]	inhibition [14]	inhibition [17]	inhibition [19]	inhibition [21]	inhibition [23]	Activity (Blood [1])	Time (Blood [3])	Activity (Blood [4])	Time [5]	2PT [6]	Time (Blood [11])	Time (Blood [15])	Time (Blood [16])	Time [18]	Activity (Blood [20])	Activity (Blood [22])	further results
C[C@H]1O[C@@H](OC[C@@H]2O[C@H](Oc3c(-c4ccc(OCCOS(=O)(=O)O)c(OCCOS(=O)(=O)O)c4)oc4cc(OCCOS(=O)(=O)O)cc(O)c4c3=O)[C@@H](OS(=O)(=O)O)[C@H](OS(=O)(=O)O)[C@H]2OS(=O)(=O)O)[C@@H](OS(=O)(=O)O)[C@@H](OS(=O)(=O)O)[C@@H]1OS(=O)(=O)O	28.1%	38.8%	41.9%	33.6%	inactive	56%	20.3%	24.8%	inactive	61 mm	111 s	64 mm	>300 s	835 µM	105 s	122 s	560 s	204 s	67 degree	69 degree	Activity [13]: 867 µM; inhibition [25]: 25.7%; inhibition [26]: 47.6%; 2aPTT [27]: 145 µM; inhibition [28]: 53.3%
COc1ccc([C@@H]2CC(=O)c3c(O)cc(OS(=O)(=O)O)cc3O2)cc1OS(=O)(=O)O [HESPERETIN 3',7-O-DISULFATE]																					Activity (Plasma [29]): inactive; fold change (FC) (Plasma [30]): 1.2; fold change (FC) (Plasma [31]): 1.1; Activity (Plasma [32]): inactive
COc1ccc(-c2cc(=O)c3c(O)cc(OS(=O)(=O)O)cc3o2)cc1OS(=O)(=O)O																					fold change (FC) (Plasma [33]): 1.65; Activity (Plasma [29]): inactive; fold change (FC) (Plasma [34]): 1.1; Activity (Plasma [32]): inactive

The next lines start with results.

inhibition [2]	inhibition [7]	inhibition [8]	inhibition [10]	inhibition [14]	inhibition [17]	inhibition [19]	inhibition [21]	inhibition [23]	SMILES	Activity (Blood [1])	Time (Blood [3])	Activity (Blood [4])	Time [5]	2PT [6]	Time (Blood [11])	Time (Blood [15])	Time (Blood [16])	Time [18]	Activity (Blood [20])	Activity (Blood [22])	further results
inactive	inactive	inactive	50.7%	inactive	43.7%	28.9%	38.7%	inactive	COc1ccc(-c2cc(=O)c3c(O)cc(O[C@@H]4O[C@H](CO[C@@H]5O[C@@H](C)[C@H](OS(=O)(=O)O)[C@@H](OS(=O)(=O)O)[C@H]5OS(=O)(=O)O)[C@@H](OS(=O)(=O)O)[C@H](OS(=O)(=O)O)[C@H]4OS(=O)(=O)O)cc3o2)cc1O	54 mm	150 s	45 mm	171 s	2230 µM	49 s	229 s	267 s	162 s	57 degree	68 degree	Activity (Mus musculus [9]): Non-toxic; remaining at 3 h [12]: 95%; Activity [13]: > 5000 µM; fold change (FC) (Mus musculus [24]): 1.5; inhibition [25]: inactive; inhibition [26]: 22.6%; 2aPTT [27]: 435 µM; inhibition [28]: 23.4%
30.5%	inactive	inactive	58.1%	inactive	49.6%	39.7%	46.2%	inactive	COc1ccc([C@@H]2CC(=O)c3c(O)cc(O[C@@H]4O[C@H](CO[C@@H]5O[C@@H](C)[C@H](OS(=O)(=O)O)[C@@H](OS(=O)(=O)O)[C@H]5OS(=O)(=O)O)[C@@H](OS(=O)(=O)O)[C@H](OS(=O)(=O)O)[C@H]4OS(=O)(=O)O)cc3O2)cc1O	59 mm	116 s	40 mm	167 s	3620 µM	59 s	214 s	300 s	139 s	57 degree	70 degree	inhibition [35]: inactive; Activity (Homo sapiens): inactive; inhibition [25]: inactive; inhibition [26]: 40.2%; 2aPTT [27]: 413 µM; inhibition [28]: inactive
